From ChEMBL document CHEMBL1124751, “Synthesis of perfluoroalkylated xylitol ethers and esters: new surfactants for biomedical uses” (J Med Chem, 1990)
≈ marks a conversion by molar mass, not a printed value.

Assays:
[1] = Solubility was determined; type: physicochemical
[2] = Percent hemolysis for an erythrocyte suspension at 1% hemocrait at the concentration of 10 g/ L; type: functional, Homo sapiens
Procedure, shortened: (§1)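 Washed human red cells at 1% hematocrit (8-9 × 10^7 cells/mL) in phosphate saline pH 7.4 were mixed 1:1 with surfactant/Pluronic F-68 dispersion in 9‰ NaCl and shaken 1 h at 37 °C. After centrifugation, supernatant hemoglobin was read at 540 nm. % hemolysis = 100 (OD_test − OD_NaCl)/(OD_H2O − OD_NaCl), with 9‰ NaCl as the 0% control and water as the 100% control.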

[3] = Percent hemolysis for an erythrocyte suspension at 1% hemocrait at the concentration of 10 g/1g per L; type: functional, Homo sapiens; procedure, shortened: as §1
[4] = Percent hemolysis for an erythrocyte suspension at 1% hemocrait at the concentration of 20 g/ L; type: functional, Homo sapiens; procedure, shortened: as §1
[5] = Percent hemolysis for an erythrocyte suspension at 1% hemocrait at the concentration of 20 g/10 g per L; type: functional, Homo sapiens; procedure, shortened: as §1
[6] = Hemolytic effect on human red blood cells when dispersed in Pluronic F-68 at the concentration of 40 g/20 g per L; type: functional
Procedure, shortened: (§2)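 Human erythrocytes were freed of plasma and buffy coat (3300 rpm, 10 min, 10 °C), washed three times in isotonic phosphate saline pH 7.4, then suspended at 1% hematocrit. 2 mL suspension plus an equal volume of surfactant dispersion in Pluronic F-68 / 9‰ NaCl (g compound/g Pluronic per L) was shaken 1 h at 37 °C. Hemolysis was scored visually (0 to ++++).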

[7] = Hemolytic effect on human red blood cells when dispersed in Pluronic F-68 at the concentration of 10 g/1g per L; type: functional; procedure, shortened: as §2
[8] = Hemolytic effect on human red blood cells when dispersed in Pluronic F-68 at the concentration of 20 g/10 g per L; type: functional; procedure, shortened: as §2
[9] = test system: Mus musculus; assay: Toxicity in mice when dispersed in Pluronic F-68 in […] aqueous NaCl of 20 g/10 g per L at the concentration of 455,mg/Kg body weight; type: functional
Procedure, shortened: (§3)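 Single tail-vein injection into mice of about 20 g, about 0.5 mL (25 mL/kg body weight) per animal. The test article was a solution or dispersion of surfactant in Pluronic F-68, given as g compound/g Pluronic per L, in 9‰ aqueous NaCl. Symptoms, behavior, mortality and body-weight gain were recorded for 80 days after injection. Survival was reported as survivors/injected in a series of 10 mice.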

[10] = test system: Mus musculus; assay: Toxicity in mice when dispersed in Pluronic F-68 in […] aqueous NaCl of 42 g/22 g per L at the concentration of 1035 mg/kg body weight; type: functional; procedure, shortened: as §3
[11] = test system: Mus musculus; assay: Toxicity in mice when dispersed in Pluronic F-68 in […] aqueous NaCl of 50 g/15 g per L at the concentration of 1187 mg/kg body weight; type: functional; procedure, shortened: as §3
[12] = Growth inhibition towards Namalva Lymphoblastoid Cell Culture at the concentration of 0.05 g/L after dispersion in pluronic F-68; type: functional; conditions: in the assay text read “concentration of 0.1 g/L” for “concentration of 0.05 g/L”
Procedure, shortened: (§4)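 Namalva lymphoblastoid suspension culture (RPMI with 10% fetal calf serum, 37 °C, 7% CO2). 2 mL medium at about 3.10^5 cells/mL was mixed with 2 mL test solution, in five flasks, with a reference series in parallel. Cells were counted after 4 days of incubation, and viability was read by Trypan Blue exclusion. Results are % vs controls.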

[13] = Growth inhibition towards Namalva Lymphoblastoid Cell Culture at the concentration of 0.1 g/L; type: functional; procedure, shortened: as §4
[14] = Growth and viability inhibition towards Namalva Lymphoblastoid Cell Culture after resowing at the concentration of 0.1 g/L; type: functional
Procedure, shortened: (§5)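 Namalva lymphoblastoid cells in suspension (RPMI, 10% fetal calf serum, 37 °C, 7% CO2). Five flasks per test, each with 2 mL medium at about 3.10^5 cells/mL plus 2 mL test solution, alongside a reference series. After 4 days the compound was removed. Cells were washed and resown in 4 mL medium, and growth and viability were reported as % vs controls.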

[15] = Growth and viability inhibition towards Namalva Lymphoblastoid Cell Culture at the concentration of 0.05 g/L after dispersion in pluronic F-68; type: functional
[16] = Viability inhibition towards Namalva Lymphoblastoid Cell Culture at the concentration of 0.05 g/L after dispersion in pluronic F-68; type: functional; procedure, shortened: as §4
[17] = Viability inhibition towards Namalva Lymphoblastoid Cell Culture at the concentration of 0.1 g/L; type: functional; procedure, shortened: as §4
[18] = Hemolytic effect on human red blood cells when dispersed in Pluronic F-68 at the concentration of 20 g/5 g per L; type: functional; procedure, shortened: as §2
[19] = Hemolytic effect on human red blood cells when dispersed in Pluronic F-68 at the concentration of 40 g/10 g per L; type: functional; procedure, shortened: as §2
[20] = Hemolytic effect on human red blood cells when dispersed in Pluronic F-68 at the concentration of 10 g/2.5g per L; type: functional; procedure, shortened: as §2
[21] = test system: Mus musculus; assay: Toxicity in mice when dispersed in Pluronic F-68 in […] aqueous NaCl of 0.1 g and at the concentration of 2,mg/Kg body weight; type: functional; procedure, shortened: as §3
[22] = test system: Mus musculus; assay: Toxicity in mice when dispersed in Pluronic F-68 in […] aqueous NaCl of 15 g/3.73g per L at the concentration of 371 mg/kg body weight; type: functional; procedure, shortened: as §3
[23] = test system: Mus musculus; assay: Toxicity in mice when dispersed in Pluronic F-68 in […] aqueous NaCl of 20 g/5 g per L at the concentration of 491 mg/kg body weight; type: functional; procedure, shortened: as §3
[24] = test system: Mus musculus; assay: Toxicity in mice when dispersed in Pluronic F-68 in […] aqueous NaCl of 40 g/10 g per L at the concentration of 1034 mg/kg body weight; type: functional
[25] = Growth inhibition towards Namalva Lymphoblastoid Cell Culture at the concentration of 0.1 g/L and after detoxification on anionic exchanger; type: functional; procedure, shortened: as §4
[26] = Growth inhibition towards Namalva Lymphoblastoid Cell Culture at the concentration of 0.2 g/L; type: functional; procedure, shortened: as §4
[27] = Growth and viability inhibition towards Namalva Lymphoblastoid Cell Culture after resowing at the concentration of 0.1 g/L and after detoxification on anionic exchanger; type: functional; procedure, shortened: as §5
[28] = Growth and viability inhibition towards Namalva Lymphoblastoid Cell Culture after resowing at the concentration of 0.2 g/L; type: functional; procedure, shortened: as §5
[29] = Viability inhibition towards Namalva Lymphoblastoid Cell Culture at the concentration of 0.1 g/L and after detoxification on anionic exchanger; type: functional; procedure, shortened: as §4
[30] = Viability inhibition towards Namalva Lymphoblastoid Cell Culture at the concentration of 0.2 g/L; type: functional; procedure, shortened: as §4
[31] = Percent hemolysis for an erythrocyte suspension at 1% hemocrait at the concentration of 1 g/0.05 g per L; type: functional, Homo sapiens; procedure, shortened: as §1
[32] = Percent hemolysis for an erythrocyte suspension at 1% hemocrait at the concentration of 1 g/L; type: functional, Homo sapiens; procedure, shortened: as §1
[33] = Hemolytic effect on human red blood cells when dispersed in Pluronic F-68 at the concentration of 10 g/5g per L; type: functional; procedure, shortened: as §2
[34] = Hemolytic effect on human red blood cells when dispersed in Pluronic F-68 at the concentration of 1 g/0.05 g per L; type: functional; procedure, shortened: as §2
[35] = Hemolytic effect on human red blood cells when dispersed in Pluronic F-68 at the concentration of 20 g/1 g per L; type: functional; procedure, shortened: as §2
[36] = test system: Mus musculus; assay: Toxicity in mice when dispersed in Pluronic F-68 in […] aqueous NaCl of 0.1 g at the concentration of 2,mg/Kg body weight; type: functional; procedure, shortened: as §3
[37] = test system: Mus musculus; assay: Toxicity in mice when dispersed in Pluronic F-68 in […] aqueous NaCl of 20 g/10 g per L at the concentration of 443 mg/kg body weight; type: functional; procedure, shortened: as §3

OCC(O)C(O)C(O)COC/C=C/C(F)(F)C(F)(F)C(F)(F)C(F)(F)C(F)(F)C(F)(F)C(F)(F)C(F)(F)F (stereo not given)
solubility [1]: 50 µg/mL (≈ 81.9 µM)
Hemolysis [2]: 0%
Hemolysis [3]: 0%
Hemolysis [4]: 0%
Hemolysis [5]: 0%
Activity [6]: 65.6 mM
Activity [7]: 16.4 mM
Activity [8]: 32.8 mM
Survival ratio [9]: 10
Survival ratio [10]: 8
Survival ratio [11]: 5
Growth [12]: 108%
Growth [13]: 78%
Resowing [14]: 100%
Resowing [15]: 115%
Viability [16]: 98%
Viability [17]: 97%

O=C(CCC(F)(F)C(F)(F)C(F)(F)C(F)(F)C(F)(F)C(F)(F)C(F)(F)C(F)(F)F)OCC(O)C(O)C(O)CO (stereo not given)
solubility [1]: < 10 µg/mL

OCC(O)C(O)C(O)COC/C=C/C(F)(F)C(F)(F)C(F)(F)C(F)(F)C(F)(F)C(F)(F)F (stereo not given)
solubility [1]: < 1000 µg/mL
Activity [18]: 39.2 mM
Activity [19]: 78.4 mM
Activity [20]: 19.6 mM
Survival ratio [21]: 10
Survival ratio [22]: 10
Survival ratio [23]: 8
Survival ratio [24]: 0
Growth [13]: 23%
Growth [25]: 78%
Growth [26]: 86%
Resowing [14]: 96%
Resowing [27]: 105%
Resowing [28]: 95%
Viability [17]: 80%
Viability [29]: 93%
Viability [30]: 98%

O=C(CCC(F)(F)C(F)(F)C(F)(F)C(F)(F)C(F)(F)F)OCC(O)C(O)C(O)CO (stereo not given)
solubility [1]: 500 µg/mL (≈ 1050 µM)

OCC(O)C(O)C(O)COC/C=C/C(F)(F)C(F)(F)C(F)(F)C(F)(F)F (stereo not given)
solubility [1]: < 5000 µg/mL
Hemolysis [31]: 0%
Hemolysis [32]: 0%
Activity [33]: 24.4 mM
Activity [34]: 2.4 mM
Activity [35]: 48.7 mM
Survival ratio [36]: 10
Survival ratio [37]: 9
Growth [13]: 32%
Growth [25]: 125%
Resowing [14]: 106%
Resowing [27]: 105%
Viability [17]: 87%
Viability [29]: 95%
